Results taken from ChEMBL document CHEMBL4376814, “Novel cyclin-dependent kinase 9 (CDK9) inhibitor with suppression of cancer stemness activity against non-small-cell lung cancer” (Eur J Med Chem, 2019).
Activity calls are given as the source filed them. The rule behind the calls is not given here.

Tests used:
[1] = target: Dual specificity protein kinase CLK3 (Homo sapiens) (UniProt P49761); assay: Inhibition of full length recombinant human CLK3 at 1 uM using ERMRPRKRQGSVRRRV as substrate measured after 40 mins in presence of [gamma33P]ATP by scintillation counting method relative to control
[2] = target: PAS domain-containing serine/threonine-protein kinase (Homo sapiens) (UniProt Q96RG2); assay: Inhibition of recombinant human PASK (995 to end residues) at 1 uM using KKLNRTLSFAEPG as substrate measured after 40 mins in presence of [gamma33P]ATP by scintillation counting method relative to control
Chain of PAS domain-containing serine/threonine-protein kinase (Homo sapiens) (Q96RG2 whole entry, the tested form may be a part): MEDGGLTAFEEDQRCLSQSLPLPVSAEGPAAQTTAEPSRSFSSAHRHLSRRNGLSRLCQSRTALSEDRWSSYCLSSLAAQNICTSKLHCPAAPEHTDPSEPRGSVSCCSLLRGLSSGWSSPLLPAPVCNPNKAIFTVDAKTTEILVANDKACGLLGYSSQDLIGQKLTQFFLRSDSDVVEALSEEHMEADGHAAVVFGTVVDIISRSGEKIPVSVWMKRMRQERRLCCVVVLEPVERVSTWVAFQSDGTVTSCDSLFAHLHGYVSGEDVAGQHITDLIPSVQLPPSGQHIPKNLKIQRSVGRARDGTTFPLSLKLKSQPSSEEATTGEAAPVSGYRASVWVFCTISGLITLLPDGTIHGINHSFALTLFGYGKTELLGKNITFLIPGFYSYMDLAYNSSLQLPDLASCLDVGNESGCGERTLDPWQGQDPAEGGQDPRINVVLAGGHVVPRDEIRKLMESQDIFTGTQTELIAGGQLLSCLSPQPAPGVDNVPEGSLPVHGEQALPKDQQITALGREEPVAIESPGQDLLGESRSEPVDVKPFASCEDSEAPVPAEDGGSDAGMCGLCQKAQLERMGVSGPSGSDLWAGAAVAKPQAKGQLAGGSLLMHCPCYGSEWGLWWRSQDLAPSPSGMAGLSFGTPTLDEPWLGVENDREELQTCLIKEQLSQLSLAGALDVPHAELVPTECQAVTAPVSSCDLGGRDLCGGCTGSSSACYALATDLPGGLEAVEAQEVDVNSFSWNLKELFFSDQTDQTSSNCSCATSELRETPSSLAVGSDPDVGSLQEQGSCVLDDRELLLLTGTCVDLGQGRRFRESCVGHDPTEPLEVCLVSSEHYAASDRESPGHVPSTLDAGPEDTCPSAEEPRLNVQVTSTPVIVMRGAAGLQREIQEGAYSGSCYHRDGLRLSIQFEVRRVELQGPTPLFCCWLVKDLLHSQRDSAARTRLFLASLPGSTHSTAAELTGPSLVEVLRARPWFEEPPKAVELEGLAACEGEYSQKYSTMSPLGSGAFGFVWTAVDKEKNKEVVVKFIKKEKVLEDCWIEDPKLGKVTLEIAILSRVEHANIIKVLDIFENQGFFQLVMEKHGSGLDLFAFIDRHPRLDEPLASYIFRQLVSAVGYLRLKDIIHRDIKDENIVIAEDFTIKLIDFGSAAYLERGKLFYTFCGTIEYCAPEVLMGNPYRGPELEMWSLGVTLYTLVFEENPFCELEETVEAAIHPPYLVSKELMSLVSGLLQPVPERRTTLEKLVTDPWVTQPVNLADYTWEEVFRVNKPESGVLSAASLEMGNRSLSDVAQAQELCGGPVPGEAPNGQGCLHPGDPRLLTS

[3] = tested on: Glycogen synthase kinase-3 beta (Homo sapiens), P49841 [UNDEFINED MUTATION]; assay: Inhibition of human recombinant GSK3beta H350L mutant (2 to end residues) at 1 uM using YRRAAVPPSPSLSR as substrate incubated for 40 mins in presence of [gamma-33P]ATP at Km concentration by radiometric assay relative to control
Summary of the method: (§1)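 Single-point inhibition at 1 µM was measured in the Eurofins KinaseProfiler panel. Values are the mean of two independent experiments.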

[4] = target: Serine/threonine-protein kinase 17B (Homo sapiens) (UniProt O94768); assay: Inhibition of recombinant full-length human DRAK2 at 1 uM using KKRPQRRYSNVF as substrate measured after 120 mins in presence of [gamma33P]ATP by scintillation counting method relative to control
Chain of Serine/threonine-protein kinase 17B (Homo sapiens) (O94768 whole entry): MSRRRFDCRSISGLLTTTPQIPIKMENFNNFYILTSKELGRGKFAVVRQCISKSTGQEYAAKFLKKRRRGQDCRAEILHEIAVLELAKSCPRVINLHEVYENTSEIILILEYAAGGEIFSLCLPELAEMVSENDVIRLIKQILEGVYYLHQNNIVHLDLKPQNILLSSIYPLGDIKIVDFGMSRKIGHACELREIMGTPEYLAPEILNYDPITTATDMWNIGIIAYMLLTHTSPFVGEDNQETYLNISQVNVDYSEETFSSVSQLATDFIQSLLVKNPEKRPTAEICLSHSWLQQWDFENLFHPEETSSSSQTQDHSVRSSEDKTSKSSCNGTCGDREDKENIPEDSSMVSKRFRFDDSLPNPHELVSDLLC

MCF7 = assay: Antiproliferative activity against human MCF7 cells assessed as inhibition of cell viability after 72 hrs by CCK-8 assay; type: functional, cell-based; conditions: MCF7, 72 h
Summary of the method: (§2)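 Cells kept at 37 °C, 5% CO2 in DMEM or RPMI-1640 with 10% FBS and 1% penicillin/streptomycin, then seeded at 3000 cells/well (adherent) or 10,000 cells/well (suspension). Exposed to a range of concentrations for 72 h. CCK-8 added for 1-4 h before reading A450. […] Three independent experiments.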

[5] = target: Serine/threonine-protein kinase Nek11 (Homo sapiens) (UniProt Q8NG66); assay: Inhibition of recombinant full-length human NEK11 at 1 uM using myelin basic protein as substrate measured after 40 mins in presence of [gamma33P]ATP by scintillation counting method relative to control
[6] = target: Non-receptor tyrosine-protein kinase TYK2 (Homo sapiens) (UniProt P29597); assay: Inhibition of human TYK2 (875 to end residues) at 1 uM using GGMEDIYFEFMGGKKK as substrate measured after 40 mins in presence of [gamma33P]ATP by scintillation counting method relative to control
Summary of the method: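 Percent inhibition of kinase activity at a single compound concentration, measured by the outsourced Eurofins KinaseProfiler panel. Values are the mean of two independent experiments.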

[7] = tested on: Serine/threonine-protein kinase Chk2 (Homo sapiens), O96017 [I157T]; assay: Inhibition of recombinant human CHK2 I157T mutant (5 to end residues) at 1 uM using KKKVSRSGLYRSPSMPENLNRPR as substrate measured after 40 mins in presence of [gamma33P]ATP by scintillation counting method relative to control; summary of the method: as §1
Chain of Serine/threonine-protein kinase Chk2 (Homo sapiens), O96017 [I157T] (O96017 whole entry I157T): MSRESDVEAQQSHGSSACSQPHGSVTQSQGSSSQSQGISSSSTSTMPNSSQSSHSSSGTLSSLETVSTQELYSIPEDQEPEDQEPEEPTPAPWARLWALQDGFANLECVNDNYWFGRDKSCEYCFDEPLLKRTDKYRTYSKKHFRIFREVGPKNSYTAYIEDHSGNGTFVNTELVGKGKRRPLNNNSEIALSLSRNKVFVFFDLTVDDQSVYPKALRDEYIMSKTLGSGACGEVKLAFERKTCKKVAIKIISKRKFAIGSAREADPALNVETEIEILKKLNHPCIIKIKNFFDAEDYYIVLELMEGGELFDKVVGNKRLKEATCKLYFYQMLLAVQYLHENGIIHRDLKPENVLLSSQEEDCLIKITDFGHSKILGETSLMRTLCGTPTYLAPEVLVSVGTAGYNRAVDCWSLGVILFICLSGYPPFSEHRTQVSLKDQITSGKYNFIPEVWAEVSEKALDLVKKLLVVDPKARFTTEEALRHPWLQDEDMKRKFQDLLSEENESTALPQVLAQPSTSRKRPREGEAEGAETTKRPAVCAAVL

A549 = assay: Downregulation of NANOG in human A549 cells at 0.25 to 1 uM by Western blot analysis; type: functional, cell-based
[8] = target: Proto-oncogene tyrosine-protein kinase Src (Homo sapiens) (UniProt P12931); assay: Inhibition of recombinant full-length human cSRC at 1 uM using KVEKIGEGTYGVVYK as substrate measured after 40 mins in presence of [gamma33P]ATP by scintillation counting method relative to control
[9] = target: Muscle, skeletal receptor tyrosine-protein kinase (Homo sapiens) (UniProt O15146); assay: Inhibition of recombinant human MUSK (530 to end residues) at 1 uM using myelin basic protein as substrate measured after 40 mins in presence of [gamma33P]ATP by scintillation counting method relative to control
Chain of Muscle, skeletal receptor tyrosine-protein kinase (Homo sapiens) (O15146 whole entry, canonical isoform): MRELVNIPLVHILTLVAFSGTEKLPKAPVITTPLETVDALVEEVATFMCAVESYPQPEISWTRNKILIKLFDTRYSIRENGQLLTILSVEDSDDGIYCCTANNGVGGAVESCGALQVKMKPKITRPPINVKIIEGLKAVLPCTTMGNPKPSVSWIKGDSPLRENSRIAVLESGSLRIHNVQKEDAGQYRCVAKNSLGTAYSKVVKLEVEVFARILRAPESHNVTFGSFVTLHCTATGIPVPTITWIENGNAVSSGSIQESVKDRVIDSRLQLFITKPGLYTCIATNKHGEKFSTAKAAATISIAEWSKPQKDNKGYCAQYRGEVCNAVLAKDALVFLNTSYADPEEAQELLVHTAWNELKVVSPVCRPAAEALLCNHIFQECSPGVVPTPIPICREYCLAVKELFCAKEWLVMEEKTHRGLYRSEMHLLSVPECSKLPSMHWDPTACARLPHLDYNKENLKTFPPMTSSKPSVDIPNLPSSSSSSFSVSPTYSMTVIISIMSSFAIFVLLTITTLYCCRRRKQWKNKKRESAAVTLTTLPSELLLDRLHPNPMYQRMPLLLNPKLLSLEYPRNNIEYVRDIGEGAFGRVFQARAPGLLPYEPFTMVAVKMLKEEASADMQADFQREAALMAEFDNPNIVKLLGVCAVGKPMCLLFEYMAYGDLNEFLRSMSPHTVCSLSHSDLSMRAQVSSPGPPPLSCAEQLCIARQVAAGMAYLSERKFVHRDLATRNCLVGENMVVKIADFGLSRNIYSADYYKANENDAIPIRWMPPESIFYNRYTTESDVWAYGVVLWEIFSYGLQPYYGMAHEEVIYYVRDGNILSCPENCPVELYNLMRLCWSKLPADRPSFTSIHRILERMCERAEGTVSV

[10] = target: Phosphorylase b kinase gamma catalytic chain, skeletal muscle/heart isoform (Homo sapiens) (UniProt Q16816); assay: Inhibition of recombinant full-length human PhKgamma1 at 1 uM using KKLNRTLSFAEPG as substrate measured after 120 mins in presence of [gamma33P]ATP by scintillation counting method relative to control
[11] = target: Tyrosine-protein kinase Lyn (Homo sapiens) (UniProt P07948); assay: Inhibition of recombinant full-length human LYN at 1 uM using poly(Glu, Tyr) 4:1 as substrate measured after 40 mins in presence of [gamma33P]ATP by scintillation counting method relative to control
[12] = target: Leukocyte tyrosine kinase receptor (Homo sapiens) (UniProt P29376); assay: Inhibition of recombinant human LTK (450 to end residues) at 1 uM using GEEPLYWSFPAKKK as substrate measured after 40 mins in presence of [gamma33P]ATP by scintillation counting method relative to control
Chain of Leukocyte tyrosine kinase receptor (Homo sapiens) (P29376 whole entry, the tested form may be a part): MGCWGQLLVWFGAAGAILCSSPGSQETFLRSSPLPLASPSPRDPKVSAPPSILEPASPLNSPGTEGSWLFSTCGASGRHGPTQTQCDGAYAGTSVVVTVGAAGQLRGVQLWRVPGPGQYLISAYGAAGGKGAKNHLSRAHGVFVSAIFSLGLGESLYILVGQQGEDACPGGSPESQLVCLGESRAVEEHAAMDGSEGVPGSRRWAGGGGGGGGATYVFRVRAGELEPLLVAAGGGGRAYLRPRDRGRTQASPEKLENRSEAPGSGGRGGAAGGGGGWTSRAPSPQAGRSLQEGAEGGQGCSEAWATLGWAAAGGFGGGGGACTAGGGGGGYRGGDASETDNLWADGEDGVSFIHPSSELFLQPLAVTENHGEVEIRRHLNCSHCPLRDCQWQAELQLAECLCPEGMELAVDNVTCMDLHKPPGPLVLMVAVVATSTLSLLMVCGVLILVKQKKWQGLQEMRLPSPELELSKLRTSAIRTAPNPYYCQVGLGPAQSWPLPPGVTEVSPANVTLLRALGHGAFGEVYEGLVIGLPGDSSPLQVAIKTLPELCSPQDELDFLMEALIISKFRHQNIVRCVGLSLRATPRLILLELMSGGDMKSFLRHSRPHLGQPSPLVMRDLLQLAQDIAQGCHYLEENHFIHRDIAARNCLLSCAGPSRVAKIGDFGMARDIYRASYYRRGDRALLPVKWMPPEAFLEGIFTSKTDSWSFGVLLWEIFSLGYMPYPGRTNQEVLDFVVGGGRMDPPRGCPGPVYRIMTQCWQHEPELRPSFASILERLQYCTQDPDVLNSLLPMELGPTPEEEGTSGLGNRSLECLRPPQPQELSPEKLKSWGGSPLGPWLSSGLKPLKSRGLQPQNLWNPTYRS

[13] = tested on: Fibroblast growth factor receptor 2 (Homo sapiens), P21802 [N549H]; assay: Inhibition of recombinant human FGFR2 N549H mutant (456 to 770 residues) at 1 uM using GGEEEEYFELVKKKK as substrate measured after 40 mins in presence of [gamma33P]ATP by scintillation counting method relative to control
Chain of Fibroblast growth factor receptor 2 (Homo sapiens), P21802 [N549H] (P21802 whole entry N549H, the tested form may be a part): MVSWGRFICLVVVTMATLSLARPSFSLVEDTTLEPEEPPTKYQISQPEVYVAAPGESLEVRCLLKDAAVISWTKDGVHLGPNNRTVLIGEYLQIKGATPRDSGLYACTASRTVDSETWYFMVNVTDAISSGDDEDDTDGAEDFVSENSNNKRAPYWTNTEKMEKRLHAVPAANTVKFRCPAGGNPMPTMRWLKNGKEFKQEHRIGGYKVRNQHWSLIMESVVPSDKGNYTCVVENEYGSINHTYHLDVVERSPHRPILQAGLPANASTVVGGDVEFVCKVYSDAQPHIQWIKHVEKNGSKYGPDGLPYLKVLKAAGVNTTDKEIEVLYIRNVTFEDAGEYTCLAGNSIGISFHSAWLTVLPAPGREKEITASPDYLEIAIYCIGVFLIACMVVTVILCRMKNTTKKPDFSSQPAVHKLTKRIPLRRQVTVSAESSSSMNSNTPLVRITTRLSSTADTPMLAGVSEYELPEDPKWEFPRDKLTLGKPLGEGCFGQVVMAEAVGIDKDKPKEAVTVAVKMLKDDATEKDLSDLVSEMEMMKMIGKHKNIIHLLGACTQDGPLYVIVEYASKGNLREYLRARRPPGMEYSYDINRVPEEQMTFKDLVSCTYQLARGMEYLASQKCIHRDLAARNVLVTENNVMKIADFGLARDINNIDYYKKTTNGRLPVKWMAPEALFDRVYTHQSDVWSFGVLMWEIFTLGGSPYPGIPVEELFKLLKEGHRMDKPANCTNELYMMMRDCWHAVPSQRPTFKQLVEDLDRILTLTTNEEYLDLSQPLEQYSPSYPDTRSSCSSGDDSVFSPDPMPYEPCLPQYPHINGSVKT

[14] = target: Maternal embryonic leucine zipper kinase (Homo sapiens) (UniProt Q14680); assay: Inhibition of recombinant human MELK (1 to 340 residues) at 1 uM using KKLNRTLSFAEPG as substrate measured after 40 mins in presence of [gamma33P]ATP by scintillation counting method relative to control
[15] = target: Tau-tubulin kinase 1 (Homo sapiens) (UniProt Q5TCY1); assay: Inhibition of recombinant human TTBK1 (1 to 479 residues) at 1 uM using casein as substrate measured after 40 mins in presence of [gamma33P]ATP by scintillation counting method relative to control
[16] = target: Death-associated protein kinase 1 (Homo sapiens) (UniProt P53355); assay: Inhibition of recombinant human DAPK1 (1 to 296 residues) at 1 uM using KKLNRTLSFAEPG as substrate measured after 40 mins in presence of [gamma33P]ATP by scintillation counting method relative to control
NCI-H1299 [17] = assay: Antiproliferative activity against human H1299 cells assessed as inhibition of cell viability after 72 hrs by CCK-8 assay; type: functional, cell-based; conditions: NCI-H1299, 72 h; summary of the method: as §2
[18] = target: Serine/threonine-protein kinase WNK2 (Homo sapiens) (UniProt Q9Y3S1); assay: Inhibition of recombinant human WNK2 (166 to 489 residues) at 1 uM using MBP as substrate measured after 40 mins in presence of [gamma33P]ATP by scintillation counting method relative to control
NCI-H1299 [19] = assay: Antitumour activity against human H1299 cells xenografted in Balb/c mouse assessed as inhibition of tumour growth at 80 mg/kg, po administered for 21 days by digital caliper method relative to control; type: functional; conditions: 504 h, read-out: TGI
Summary of the method: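 Female nude mice, 6-8 weeks old, injected subcutaneously with 1×10^6 H1299 cells (100 µL of a 1×10^7/mL suspension in serum-free medium). At 100-120 mm3, randomized into groups of 5. Dosed orally each day for 21 days with drug dissolved in DMSO, or with vehicle. Caliper measurements and body weight taken every other day. Volume = short²×long×0.5. Growth inhibition based on change in volume relative to vehicle. Tumours weighed at the end.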

## CN(C)C(=O)c1cc2cnc(Nc3ccc(NC(=O)CCCCCCCN=C=S)cc3)nc2n1C1CCCC1
[1]
  inhibition: 37%
[2]
  inhibition: 6%
[3]
  inhibition: 32%
[4]
  inhibition: -8%
MCF7
  IC50: 1740 nM
[5]
  inhibition: 20%
[6]
  inhibition: 4%
[7]
  inhibition: 43%
A549
  Activity: Active
[8]
  inhibition: 35%
[9]
  inhibition: 66%
[10]
  inhibition: 71%
[11]
  inhibition: 25%
[12]
  inhibition: 33%
[13]
  inhibition: 76%
[14]
  inhibition: 88%
[15]
  inhibition: -7%
[16]
  inhibition: -5%
NCI-H1299 [17]
  IC50: 203 nM
[18]
  inhibition: 4%
NCI-H1299 [19]
  inhibition in vivo at 80 mg/kg: 94.7%
